Legend:
[1] = test system: A549; test: Anticancer activity against human A549 cells assessed as inhibition of cell growth incubated for 48 hrs by MTT assay; assay type: functional, cell-based; details: A549, 48 h
How it was run: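 A549 cells were seeded in 96-well plates and held overnight at 37°C, 95% humidity, 5% CO₂. Compounds came from DMSO stock dilution series and were added at 100, 50, 25, 12.5, 6.25 and 3.125 μg/mL for 48 hrs. Wells were PBS-washed, given MTT for 4h at 37°C, and formazan was dissolved in DMSO. A570 was read, and survival was taken as mean test OD over mean negative-control OD ×100.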

[2] = Electrochemical behavior of the compound assessed as oxidation potential peak by measuring […] current in DMSO using Ag/AgCl reference electrode by cyclic voltammetry; assay type: physicochemical
[3] = Electrochemical behavior of the compound assessed as reduction potential peak by measuring […] current in DMSO using Ag/AgCl reference electrode by cyclic voltammetry; assay type: physicochemical

| IC50 [1] [µM] | Activity [2] | Activity [3] | SMILES |
| --- | --- | --- | --- |
| 59.2 | Active | Active | COc1ccc(/C=C2/C(=O)ON=C2C)cc1OC |
| 22.8 | Active | Active | CC1=NOC(=O)/C1=C/c1c(O)ccc2ccccc12 |
| 183 | Active | Active | CC1=NOC(=O)/C1=C/c1ccc[nH]1 |
| 14.2 | Active | Active | CC1=NOC(=O)C1Cc1cccs1 (stereo not given) |
| 8.99 | Active | Active | CC1=NOC(=O)/C1=C/c1c(Cl)[nH]c2ccccc12 |
| 12.3 | Active | Active | CC1=NOC(=O)/C1=C/c1cn(-c2ccccc2)cc1-c1ccccc1 |
| 107 | Active | Active | CC1=NOC(=O)/C1=C/c1c[nH]c2ccccc12 |
| 37.4 | Active | Active | CC1=NOC(=O)/C1=C/c1c(-c2ccccc2)[nH]c2ccccc12 |
| 8.73 |  |  | COc1cccc2c1C(=O)c1c(O)c3c(c(O)c1C2=O)C[C@@](O)(C(=O)CO)C[C@@H]3O[C@H]1C[C@H](N)[C@H](O)[C@H](C)O1 [DOXORUBICIN] |

From ChEMBL document CHEMBL5104212, “Green synthesis of 3-methyl-4-(hetero)aryl methylene isoxazole-5(4H)-ones using WEOFPA/glycerol: evaluation of anticancer and electrochemical behaviour properties” (RSC Med Chem, 2022)
